Screening data as filed in PubChem BioAssay.
CAL PDZ FP-1: inhibitors of human CAL PDZ peptide binding; Q9HD26; purified CAL PDZ, TMR-peptide fluorescence polarization, 1 h; inhibition, % at 24.9 µM; 300,000 tested, 0.92% active;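 active = mean inhibition of at least 30% with at least half of replicates also reaching 30%; inconclusive = no clear call, values can overlap the other calls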;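 also: 0% = DMSO neutral control and 100% = excess unlabeled competitor peptide PRC23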
AI-2 QS modul: modulators of Vibrio harveyi AI-2 quorum sensing system. AID 2094. 300,000 tested, 0.4% active. Vibrio harveyi JMH597 AI-2 luminescence/OD600 ratio, 9 h; stronger effect = lower value; strain lacks LuxN and CqsS sensors; 0 = neutral-control median. activity change, % at 7.5 µM; in the data active = activity change below about -75%, passing the limit was not always enough; inconclusive = no clear call, values can overlap the other calls;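 also: luminescence divided by OD600 gain over 9 h not by final OD600 alone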
CAL PDZ FP-2: inhibitors of human CAL PDZ peptide binding. inhibition, % at 20 µM. 330,000 tested, 0.02% active. Q9HD26. AID 504414. purified CAL PDZ, TMR-peptide fluorescence polarization, 1 h;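 active = highest replicate inhibition of at least 40%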;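 also: plate controls were DMSO neutral control wells for no effect and unlabeled competitor peptide control wells for full effect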
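Control set: unlabelled peptide and DMSO controls / Material: purified CerCALP PDZ construct / Timing: 1 h incubation at room temperature before polarization reading / Doses: 20 µM, one dose / Detection: fluorescence polarization (mP)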
ARNT TACC3 PPI: ARNT/TACC3 interaction disruption; Q9Y6A5; AlphaScreen His-ARNT PAS-B/GST-TACC3 binding, luminescence; TACC3 fragment carries E629A point mutation; inhibition, % at 9.99 µM; 390,000 tested, 0.66% active; AID 623870;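 active = mean inhibition of replicates at least 50% and at least half of replicates each reaching 50%; inconclusive = half or more replicates reach 50% but mean below 50%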;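 also: 0% = complete ARNT plus TACC3 wells and 100% = ARNT alone without TACC3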
Rce1 inhib: blocks yeast Ras-converting enzyme. yeast membranes, quenched prenylated peptide cleavage fluorescence. calls only. 290,000 tested, 0.27% active;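 active = fall in fluorescence gain of 50% or more versus controls, with final raw signal at or below 3038400; inconclusive = same 50% fall but final raw signal above 3038400; inactive = fall in fluorescence gain under 50%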;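 also: plate controls were neutral control wells for no effect and wells lacking membranes for full effect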
Target sequence (Q03530 whole entry, looked up): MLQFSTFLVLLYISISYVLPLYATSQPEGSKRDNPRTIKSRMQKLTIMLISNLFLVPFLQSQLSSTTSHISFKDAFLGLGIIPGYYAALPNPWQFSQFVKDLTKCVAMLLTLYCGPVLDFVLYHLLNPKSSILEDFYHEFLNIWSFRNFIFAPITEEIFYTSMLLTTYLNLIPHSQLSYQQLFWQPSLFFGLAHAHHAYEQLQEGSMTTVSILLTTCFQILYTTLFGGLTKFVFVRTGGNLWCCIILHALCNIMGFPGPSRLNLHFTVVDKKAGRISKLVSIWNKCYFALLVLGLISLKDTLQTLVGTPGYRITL
ARNT Alpha ctr-1: AlphaScreen artifact in ARNT/TACC3 counter-screen; His-ARNT PASB-GST AlphaScreen artifact counter-screen, luminescence; AC50, µM (titrated, usually from 68 µM), inactives show at the highest dose activity change, negative = signal decrease; 1,200 tested, 50% active; shares compounds with ARNT TACC3 PPI; AID 651705;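 active = every separate test run was called active for a drop in luminescence, with AC50 within twice the top valid dose, actives reach about 71 µM in these data; inconclusive = the separate test runs disagree in their calls; inactive = all runs inactive, including signal change in the wrong direction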
ARNT Alpha ctr-2: AlphaScreen artifact flagged for ARNT-TACC3 inhibitors | shares compounds with ARNT TACC3 PPI | AC50, µM | AID 720564 | Dual-tagged His-ARNT PASB-GST AlphaScreen artifact counter-screen | 45 tested, 70% active;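 active = luminescence drop, with half-maximal potency fitted within twice the sample's top valid dose, cut at about 70 µM in these data; inactive = the rest, including signal moving the wrong way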
An asterisk follows results filed as active; i = inactive; ? = inconclusive; · = no result given; + = active, no number; [ ] = remark or other dose. Most compounds without a hit are left out; they make up all but 1.7% or so of the library.

SMILES	CAL PDZ FP-1	AI-2 QS modul	CAL PDZ FP-2	ARNT TACC3 PPI	Rce1 inhib	ARNT Alpha ctr-1	others
COC(=O)Cc1cc(=O)n(-c2nc3ccccc3[nH]2)[nH]1	·	37.1	-2.3	61.9*	i	60.2µM*	ARNT Alpha ctr-2=37.8*
Cc1ncc(CO)c(/C=N/NC(=O)c2cc(Br)ccc2O)c1O	·	?	1.1	62.2*	i	46.5µM*
Cc1ccccc1NC(=O)Cn1c(=O)oc2ccccc21	-5.2	8.7	-1.3	28.3	i	·
CCOc1ccccc1Nc1nc(N)nc(CN(C)C2CCCCC2)n1	-3.6	·	·	62.7*	·	-16.4%
O=C(NC(=S)NNC(=O)c1ccco1)c1ccccc1	-5.9	?	-0.5	20.9	i	·
C=CCNC(=S)NNC(=O)COc1ccc(Cl)cc1Cl	-6.2	9.6	-0.6	-6.9	i	·
Cc1nc2cc(-c3cccc(F)c3)nn2c(C)c1CCC(=O)N1CCN(c2ccccn2)CC1	·	21.0	0.9	-6.7	i	·
O=C(CSc1ccc(-c2ccccn2)nn1)NC1CCCCC1	-1.7	22.1	-0.6	54.9*	i	25.6µM*	ARNT Alpha ctr-2=19.8*
O=C(NCCCNCCCNC(=O)c1ccc(/C=N/O)nc1)c1ccc(/C=N/O)nc1	·	26.1	0.4	56.0*	i	66µM*
O=C(CSc1ccc(-c2ccccn2)nn1)NCc1ccc(F)cc1	-8.6	20.5	0.2	54.7*	i	29µM*
Oc1c(C(Nc2ccccn2)c2cccnc2)cc(Cl)c2cccnc12 (centres undefined)	0.2	-71.5	-2.6	57.0*	i	15.2µM*
CC(C)NC(=O)N1[C@H](CO)[C@@H]2c3ccccc3NC[C@@H]21	·	·	·	+	·	-5.5%[42 µM]
CC(C)(C)c1ccc(/C=N/Nc2nncn2N)cc1	-6.9	3.7	0.2	-8.4	i	·
Cc1cc(=O)n2c3c(c4c(cc13)c(CN(C)C)cc(=O)n4C)OC2	-2.7	·	0.2	33.7*	·	-21.2%
Cn1c(CNc2ccccc2O)nc2ccccc21	1.1	3.9	-0.3	66.9*	i	-31.9%
Cc1cc(NC(c2cccnc2)c2ccc3cccnc3c2O)no1 (centres undefined)	-6.7	-54.4	-0.2	63.0*	i	10.7µM*
CCc1ccc(-c2cc(C(=O)NN3CCOCC3)c3ccccc3n2)cc1	-5.8	-2.0	·	-1.9	i	·
Cc1cc(C(=O)N/N=C/c2c(CO)cnc(C)c2O)c2ccccc2n1	-4.1	22.7	-2.7	61.2*	i	20µM*
O=C(COc1ncnc2ccccc12)Nc1ccccc1[N+](=O)[O-]	-2.0	26.7	0.0	-2.2	i	·
Cc1cccc(C(=O)Nc2ccc(C(=O)/C=C/c3cccnc3)cc2)c1	0.3	0.0	-1.0	5.3	i	·
Cc1ccc(S(=O)(=O)/N=C2\C=C(Nc3ccc(O)cc3)C(=O)c3ccccc32)cc1	·	·	3.0	53.6*	·	5.24µM*
CN(CC(=O)O)Cc1nc2ccccc2[nH]1	-1.9	23.2	-1.4	88.3*	i	50.9µM*
C[C@@H]1CN([C@@H](C)CO)C(=O)Cc2cc(NC(=O)Nc3cccc4ccccc34)ccc2O[C@@H]1CN(C)Cc1ccc(Cl)c(Cl)c1	·	·	·	13.9	·	·
Cc1ccc(NC(=O)COC(=O)CCn2c(C)csc2=O)c([N+](=O)[O-])c1	-1.3	26.0	-1.6	1.0	i	·
C/C=C/c1ccc2c(c1)O[C@@H](CN(C)C(=O)Nc1cc(F)ccc1F)[C@@H](C)CN([C@@H](C)CO)S2(=O)=O	·	·	·	9.0	·	·
SMILES	CAL PDZ FP-1	AI-2 QS modul	CAL PDZ FP-2	ARNT TACC3 PPI	Rce1 inhib	ARNT Alpha ctr-1	others
COCC#Cc1ccc([C@H]2[C@@H](CO)N3CCCCN(Cc4ccncc4)C[C@H]23)cc1	·	·	·	-15.2	·	·
O=C(CSc1ccc(-c2ccccn2)nn1)NCc1ccccc1	-0.4	3.4	-1.3	102.1*	i	41.1µM*
CCOc1ccc(OCCC(=O)OCC(=O)Nc2cc(S(=O)(=O)N3CCOCC3)ccc2OC)cc1	20.6	·	-0.3	-2.0	·	·
Cc1ccccc1CS(=O)(=O)Cc1ccc(C(=O)NCc2ccccn2)o1	-1.9	12.4	0.4	53.0*	i	-13.2%
CCN(CC)CCCNc1nc2ccccc2c2[nH]c3ccc(OC)cc3c12	-3.2	·	12.8	56.7*	·	-33.5%
O=C(Cn1nc(C(=O)O)c2ccccc2c1=O)Nc1cc(Cl)ccc1-n1cncn1	7.2	·	-2.5	-9.3	·	·
CCC(C)c1c(N)n(S(=O)(=O)c2ccc(C)cc2)oc1=O (centres undefined)	-6.0	·	0.4	61.1*	·	34.8µM*
CCc1cc2c(=O)[nH]c(-c3ccccn3)nc2s1	-0.8	64.6	-1.6	76.4*	i	50.8µM*	ARNT Alpha ctr-2=16.8*
CCC(=O)Nc1ccc2c(c1)C(=O)N(C)C[C@@H](OC)[C@H](C)CN(C(=O)CC)[C@@H](C)CO2	·	·	·	2.2	·	·
O=c1cc(C(F)(F)F)nc(-n2[nH]c3c(c2=O)CCCC3)[nH]1	-0.8	29.4	·	56.2*	i	-23.1%
CCCC(=O)NC(c1ccccc1)c1ccc2cccnc2c1O (centres undefined)	·	·	-0.1	61.0*	·	27.9µM*
C/C(=N\Nc1ccc(Cl)c(C(=O)O)c1)c1ccccn1	-0.1	17.1	-1.1	13.7	i	·
O=S(=O)(N[C@@H]1CC[C@@H](CCn2cc(-c3cccc(F)c3)nn2)O[C@H]1CO)c1ccccc1	·	·	·	4.1	·	·
O=C(N/N=C/C=C/c1ccco1)c1cnccn1	·	8.5	-0.5	61.6*	i	-8.9%
O=C(NCc1ccccn1)c1ccc(CS(=O)(=O)Cc2ccc(Cl)cc2)o1	-3.6	36.2	-0.9	13.4	i	·
CCN(CC)C(=O)[C@H]1C[C@H](CC(=O)NCc2ccc(OC)c(OC)c2)C(=O)N2CCc3c([nH]c4ccc(Cl)cc34)[C@]12C	-4.9	·	0.7	26.6*	·	-2.7%
CCCCC(=O)NC(c1cccc([N+](=O)[O-])c1)c1ccc2cccnc2c1O (centres undefined)	-2.8	·	-0.8	61.1*	·	8.12µM*
CCOc1ccc(NC(=O)CC(NCc2ccccn2)C(=O)O)cc1 (centres undefined)	-1.7	19.5	-0.1	64.8*	i	6.14µM*
O=C(O)CSc1c(O)c2ccccc2[nH]c1=O	1.7	11.3	-1.0	60.3*	i	-9.6%
COc1ccc(/C(C)=N\NC(=O)CSc2nnc(C)s2)cc1	-2.4	6.7	0.1	38.6*	i	-10.2%
CCc1ccc(S(=O)(=O)Nc2cc(SCC(=O)O)c(O)c3ccccc23)cc1	16.1	38.2	18.8	·	i	·
COc1cccc(C2=Nn3c(nnc3-c3ccccc3O)SC2)c1	10.2	8.4	-1.4	-0.3	i	·
